Here are results for one compound from ChEMBL document CHEMBL5678805, “Intermittent administration of MEK inhibitor GDC-0973 plus PI3K inhibitor GDC-0941 triggers robust apoptosis and tumor growth inhibition” (Cancer Res, 2012).

As usually defined, the IC50 is the concentration needed to halve the response being measured.

For experiment [1], the target named is Dual specificity tyrosine-phosphorylation-regulated kinase 2 (Homo sapiens, UniProt Q92630). Kind of experiment: Inhibition of DYRK2 (unknown origin).
Dual specificity tyrosine-phosphorylation-regulated kinase 2, sequence (Q92630 whole entry): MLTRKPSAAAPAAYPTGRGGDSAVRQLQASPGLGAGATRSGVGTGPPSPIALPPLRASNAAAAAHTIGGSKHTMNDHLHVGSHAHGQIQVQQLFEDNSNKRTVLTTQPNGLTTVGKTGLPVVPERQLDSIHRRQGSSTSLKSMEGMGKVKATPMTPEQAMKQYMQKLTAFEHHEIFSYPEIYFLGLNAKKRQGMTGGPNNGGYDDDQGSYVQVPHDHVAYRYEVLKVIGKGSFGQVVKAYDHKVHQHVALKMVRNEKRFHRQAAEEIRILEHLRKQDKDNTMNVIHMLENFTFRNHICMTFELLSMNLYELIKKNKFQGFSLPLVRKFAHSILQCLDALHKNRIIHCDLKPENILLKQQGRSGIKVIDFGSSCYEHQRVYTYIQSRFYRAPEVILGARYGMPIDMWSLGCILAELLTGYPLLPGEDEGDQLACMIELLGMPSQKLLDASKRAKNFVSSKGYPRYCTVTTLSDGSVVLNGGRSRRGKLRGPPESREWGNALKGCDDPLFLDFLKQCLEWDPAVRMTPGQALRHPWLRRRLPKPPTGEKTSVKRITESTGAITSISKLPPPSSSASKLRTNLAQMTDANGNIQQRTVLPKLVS
For a further experiment, the target named is Ephrin type-B receptor 4 (Homo sapiens, UniProt P54760). The experiment is described as follows: Inhibition of EphB4 (unknown origin).
A further experiment deals with Insulin receptor (Homo sapiens, UniProt P06213). The experiment is described as follows: Inhibition of insulin receptor (unknown origin).
Insulin receptor, sequence (P06213 28-758 limits assumed): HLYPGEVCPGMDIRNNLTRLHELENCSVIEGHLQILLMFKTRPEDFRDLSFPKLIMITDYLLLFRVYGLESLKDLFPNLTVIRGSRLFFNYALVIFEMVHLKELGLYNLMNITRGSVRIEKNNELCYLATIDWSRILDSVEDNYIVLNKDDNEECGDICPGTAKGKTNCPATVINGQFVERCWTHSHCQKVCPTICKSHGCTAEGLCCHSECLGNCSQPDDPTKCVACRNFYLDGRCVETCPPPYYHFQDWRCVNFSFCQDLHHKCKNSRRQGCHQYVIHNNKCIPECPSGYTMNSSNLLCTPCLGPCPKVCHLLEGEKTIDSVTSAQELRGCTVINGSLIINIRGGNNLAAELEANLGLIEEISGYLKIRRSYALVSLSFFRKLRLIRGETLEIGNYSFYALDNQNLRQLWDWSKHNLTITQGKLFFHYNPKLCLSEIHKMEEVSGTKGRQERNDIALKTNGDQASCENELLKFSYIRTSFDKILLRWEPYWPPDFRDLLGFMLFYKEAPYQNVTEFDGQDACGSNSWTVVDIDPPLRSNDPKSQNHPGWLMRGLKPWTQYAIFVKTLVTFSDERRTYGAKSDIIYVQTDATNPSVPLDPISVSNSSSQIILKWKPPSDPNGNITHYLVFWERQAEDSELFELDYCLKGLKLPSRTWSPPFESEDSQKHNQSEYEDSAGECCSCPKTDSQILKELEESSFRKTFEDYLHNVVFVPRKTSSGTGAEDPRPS
Insulin receptor, sequence (P06213 763-1382 limits assumed): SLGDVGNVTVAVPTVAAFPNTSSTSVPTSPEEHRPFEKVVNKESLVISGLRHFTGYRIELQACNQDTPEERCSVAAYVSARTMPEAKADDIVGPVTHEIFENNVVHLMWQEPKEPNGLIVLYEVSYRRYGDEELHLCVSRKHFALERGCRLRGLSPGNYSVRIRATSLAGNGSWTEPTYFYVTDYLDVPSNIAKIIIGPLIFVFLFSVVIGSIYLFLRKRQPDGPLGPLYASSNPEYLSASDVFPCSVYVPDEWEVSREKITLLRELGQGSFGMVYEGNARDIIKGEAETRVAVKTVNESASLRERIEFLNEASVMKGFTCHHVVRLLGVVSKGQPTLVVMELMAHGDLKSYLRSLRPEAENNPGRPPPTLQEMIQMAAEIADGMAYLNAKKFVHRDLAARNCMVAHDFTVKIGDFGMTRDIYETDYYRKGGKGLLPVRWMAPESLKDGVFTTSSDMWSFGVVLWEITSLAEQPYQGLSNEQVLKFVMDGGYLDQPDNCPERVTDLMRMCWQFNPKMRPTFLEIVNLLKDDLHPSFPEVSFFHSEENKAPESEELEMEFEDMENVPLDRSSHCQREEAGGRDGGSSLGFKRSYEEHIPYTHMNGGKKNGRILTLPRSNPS
The target of experiment [2] is Vascular endothelial growth factor receptor 2 (Homo sapiens, UniProt P35968). Kind of experiment: Inhibition of KDR (unknown origin).
Vascular endothelial growth factor receptor 2, sequence (P35968 whole entry): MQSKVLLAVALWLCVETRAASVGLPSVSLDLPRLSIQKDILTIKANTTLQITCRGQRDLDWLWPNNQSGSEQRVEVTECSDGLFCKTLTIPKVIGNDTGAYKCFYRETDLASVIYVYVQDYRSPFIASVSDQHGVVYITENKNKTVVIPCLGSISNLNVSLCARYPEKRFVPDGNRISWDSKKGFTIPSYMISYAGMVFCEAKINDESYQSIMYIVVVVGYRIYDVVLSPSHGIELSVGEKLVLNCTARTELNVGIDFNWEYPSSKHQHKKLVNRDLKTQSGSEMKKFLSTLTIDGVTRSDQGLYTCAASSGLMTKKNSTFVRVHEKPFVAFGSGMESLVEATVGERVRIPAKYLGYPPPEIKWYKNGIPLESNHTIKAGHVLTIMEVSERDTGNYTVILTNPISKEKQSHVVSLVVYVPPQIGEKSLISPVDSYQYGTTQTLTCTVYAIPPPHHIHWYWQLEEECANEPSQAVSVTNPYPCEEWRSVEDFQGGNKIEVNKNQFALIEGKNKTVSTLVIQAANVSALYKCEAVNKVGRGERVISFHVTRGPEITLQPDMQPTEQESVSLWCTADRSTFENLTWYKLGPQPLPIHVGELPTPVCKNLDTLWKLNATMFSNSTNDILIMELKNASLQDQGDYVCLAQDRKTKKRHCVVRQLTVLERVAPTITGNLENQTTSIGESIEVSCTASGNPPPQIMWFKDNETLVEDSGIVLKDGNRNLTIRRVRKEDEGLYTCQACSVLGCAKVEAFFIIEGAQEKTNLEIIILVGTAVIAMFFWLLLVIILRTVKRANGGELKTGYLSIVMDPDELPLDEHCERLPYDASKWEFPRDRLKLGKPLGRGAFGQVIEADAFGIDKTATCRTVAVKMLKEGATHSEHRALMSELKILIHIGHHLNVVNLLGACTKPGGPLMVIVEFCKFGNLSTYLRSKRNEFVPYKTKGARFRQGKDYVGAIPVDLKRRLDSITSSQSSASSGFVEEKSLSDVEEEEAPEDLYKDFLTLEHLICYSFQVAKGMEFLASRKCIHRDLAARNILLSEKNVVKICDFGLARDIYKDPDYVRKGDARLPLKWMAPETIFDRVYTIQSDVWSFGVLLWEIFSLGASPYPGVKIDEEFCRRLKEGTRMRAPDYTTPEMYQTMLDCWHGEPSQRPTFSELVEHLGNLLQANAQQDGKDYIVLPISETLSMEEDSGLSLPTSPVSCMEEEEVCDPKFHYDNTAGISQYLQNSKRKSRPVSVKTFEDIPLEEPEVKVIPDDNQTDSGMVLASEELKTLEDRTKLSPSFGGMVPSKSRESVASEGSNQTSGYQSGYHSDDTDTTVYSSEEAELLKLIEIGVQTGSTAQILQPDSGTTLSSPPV
Experiment [3] concerns the target Serine/threonine-protein kinase MARK1 (Homo sapiens, UniProt Q9P0L2). Kind of experiment: Inhibition of MARK1 (unknown origin).
In experiment [4] the target is Serine/threonine-protein kinase PAK 6 (Homo sapiens, UniProt Q9NQU5). Kind of experiment: Inhibition of PAK6 (unknown origin).
Serine/threonine-protein kinase PAK 6, sequence (Q9NQU5 whole entry): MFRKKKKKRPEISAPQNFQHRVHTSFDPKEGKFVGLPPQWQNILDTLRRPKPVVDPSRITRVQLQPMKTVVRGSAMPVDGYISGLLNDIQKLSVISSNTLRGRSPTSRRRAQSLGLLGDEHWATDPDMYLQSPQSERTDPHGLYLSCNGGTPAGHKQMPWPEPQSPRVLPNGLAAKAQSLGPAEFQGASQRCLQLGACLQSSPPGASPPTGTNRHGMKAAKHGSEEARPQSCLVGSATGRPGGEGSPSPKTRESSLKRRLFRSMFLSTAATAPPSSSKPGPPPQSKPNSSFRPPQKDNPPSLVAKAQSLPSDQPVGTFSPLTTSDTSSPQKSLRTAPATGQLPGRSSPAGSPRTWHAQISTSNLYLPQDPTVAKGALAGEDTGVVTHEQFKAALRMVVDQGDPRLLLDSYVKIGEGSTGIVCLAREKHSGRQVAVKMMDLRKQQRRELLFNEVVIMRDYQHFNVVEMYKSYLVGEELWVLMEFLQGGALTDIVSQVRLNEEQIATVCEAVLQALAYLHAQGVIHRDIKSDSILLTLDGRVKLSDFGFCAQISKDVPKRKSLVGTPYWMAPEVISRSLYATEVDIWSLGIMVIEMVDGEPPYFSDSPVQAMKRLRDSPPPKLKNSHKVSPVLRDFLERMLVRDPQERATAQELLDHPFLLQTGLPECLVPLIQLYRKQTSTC
For experiment [5], the target named is Serine/threonine-protein kinase D2 (Homo sapiens, UniProt Q9BZL6). The experiment is described as follows: Inhibition of PKD2 (unknown origin).
Serine/threonine-protein kinase D2, sequence (Q9BZL6 whole entry): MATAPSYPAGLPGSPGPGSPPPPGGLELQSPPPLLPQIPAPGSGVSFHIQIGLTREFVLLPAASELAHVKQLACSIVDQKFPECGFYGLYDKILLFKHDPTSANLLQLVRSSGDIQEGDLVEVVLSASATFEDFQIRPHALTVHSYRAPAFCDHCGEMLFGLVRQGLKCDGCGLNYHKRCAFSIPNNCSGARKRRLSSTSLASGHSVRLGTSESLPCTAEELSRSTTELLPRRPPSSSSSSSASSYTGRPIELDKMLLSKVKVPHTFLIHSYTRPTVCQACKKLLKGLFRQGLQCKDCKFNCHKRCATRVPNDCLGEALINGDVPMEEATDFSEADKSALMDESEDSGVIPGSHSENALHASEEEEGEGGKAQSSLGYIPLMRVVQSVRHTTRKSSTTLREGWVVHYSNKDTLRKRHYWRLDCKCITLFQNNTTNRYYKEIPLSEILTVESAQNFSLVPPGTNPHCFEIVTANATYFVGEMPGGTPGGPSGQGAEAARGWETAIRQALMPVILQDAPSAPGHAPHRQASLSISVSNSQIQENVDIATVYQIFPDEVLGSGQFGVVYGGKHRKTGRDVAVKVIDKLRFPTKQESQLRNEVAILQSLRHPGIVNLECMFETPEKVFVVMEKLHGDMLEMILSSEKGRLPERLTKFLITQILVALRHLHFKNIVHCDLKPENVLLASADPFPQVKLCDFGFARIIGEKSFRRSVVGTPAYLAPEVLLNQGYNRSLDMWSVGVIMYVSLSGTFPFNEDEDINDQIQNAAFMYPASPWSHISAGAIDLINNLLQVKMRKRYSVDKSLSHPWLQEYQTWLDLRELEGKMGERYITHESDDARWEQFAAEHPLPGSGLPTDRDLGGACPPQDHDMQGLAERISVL
For another experiment, the system named is HCT-116. Kind of experiment: Antitumor activity against human HCT-116 cells harboring KRAS G13D/PIK3CA […]/CTNNB1 S45del/CDKN2A G23fs mutant xenografted in mouse assessed as tumor growth inhibition at 2.5 mg/kg, po. The class given is functional. The conditions noted are these: read-out: TGI. Summed up:
(§1)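 Single-agent dose ranging in human tumor xenograft mice at 2.5, 5 or 10 mg/kg oral. Tumor volume was measured by caliper as (L×W×W)/2. %TGI = 100×[1 − AUC(treatment/d)/AUC(vehicle/d)] from the fitted growth curve per dose group, relative to vehicle.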
In general terms: Xenograft models place foreign cells or tissue in a host animal.

The next experiment concerns 537-mel. Kind of experiment: Antitumor activity against human 537-mel cells harboring PTEN null mutation xenografted in mouse assessed as tumor growth inhibition at 5 mg/kg, po. It counts as functional. The conditions noted are these: read-out: TGI. Summed up: (§2)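 Mice carrying human tumor xenografts dosed orally once daily for 21 consecutive days. Tumor volume measured by calipers as (L×W×W)/2. %TGI = 100×[1 − AUC(treatment/day)/AUC(vehicle/day)], using the area under the fitted growth curve relative to vehicle.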

Another experiment deals with A-375. The experiment is described as follows: Antitumor activity against human A-375 cells harboring BRAF V600E/CDKN2A E61 mutant xenografted in mouse assessed as tumor growth inhibition at 10 mg/kg, po. It counts as functional. The settings on record: A-375, read-out: TGI. Summed up: as §2
Experiment [6] is described as follows: Antitumor activity against human A375.X1 cells harboring BRAF V600E/CDKN2A E61 mutant xenografted in mouse assessed as tumor growth inhibition at 5 mg/kg, po. The settings on record: A375.X1, read-out: TGI. The class given is functional. Summed up:
as §1

The next experiment concerns NCI-H441. Kind of experiment: Antitumor activity against human NCI-H441 cells harboring KRAS G12V/TP53 R158L/MET high mutant xenografted in mouse assessed as tumor growth inhibition at 5 mg/kg, po. It counts as functional. The settings on record: read-out: TGI. An outline of the steps:
(§3)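 Human tumor xenografts in mice were dosed orally at the indicated mg/kg. Tumor volume was measured with calipers as (L×W×W)/2. %TGI = 100 × [1 − (AUC treatment/d)/(AUC vehicle/d)], using the area under the fitted tumor-growth curve per day for each dose group relative to vehicle.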

In another experiment the test system is SK-OV-3. The experiment is described as follows: Antitumor activity against human SK-OV-3 cells harboring FBXW7 R505L and CDKN2A mutant xenografted in mouse assessed as tumor growth inhibition at 10 mg/kg, po. It counts as functional. The settings on record: read-out: TGI. Summed up:
as §3

Experiment [7] concerns NCI-H2122. The experiment is described as follows: Antitumor activity against human NCI-H2122 cells xenografted in mouse assessed as reduction in ERK phosphorylation at 1 to 10 mg/kg, po administered for 3 days and measured at 8 hrs by Western blot analysis. It counts as functional. On the set-up: scale not given: the % may be the effect or the level left. The conditions noted are these: time 80 hrs. Summed up: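 NCI-H2122 xenograft mice received 3 daily oral doses of 1, 3, 5 or 10 mg/kg. Tumors were collected 2, 8 and 24 h after the last dose, pulverized on dry ice and lysed. Lysates were run on 4–12% SDS-PAGE and transferred to nitrocellulose. p-ERK1/2 and t-ERK1/2 bands were quantified on an Odyssey imager and expressed relative to vehicle-treated mice (0 h).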

Experiment [8] has as its system 888-mel. The experiment is described as follows: Antiproliferative activity against human 888-mel cells harboring BRAF V600E mutant assessed as reduction in cell viability incubated for 96 hrs in presence of 4-(2-(1H-indazol-4-yl)-6-((4-(methylsulfonyl)piperazin-1-yl)methyl)thieno[3,2-d]pyrimidin-4-yl)morpholine. It counts as functional, cell-based.
The next experiment concerns COLO-829. The experiment is described as follows: Antiproliferative activity against human COLO-829 cells assessed as reduction in cell viability incubated for 96 hrs in presence of 4-(2-(1H-indazol-4-yl)-6-((4-(methylsulfonyl)piperazin-1-yl)methyl)thieno[3,2-d]pyrimidin-4-yl)morpholine. The class given is functional, cell-based.
The subject of experiment [9] is A2058. Kind of experiment: Antiproliferative activity against human A2058 cells assessed reduction in cell viability incubated for 4 days in presence of 4-(2-(1H-indazol-4-yl)-6-((4-(methylsulfonyl)piperazin-1-yl)methyl)thieno[3,2-d]pyrimidin-4-yl)morpholine by celltiter-glo assay. The class given is functional. The settings on record: time 4 day. An outline of the steps: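 4-day CellTiter-Glo viability read-out on melanoma lines, cells exposed to increasing concentrations of each inhibitor alone and in combination.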
(In general: In ATP-based viability assays light output follows the ATP content of the culture.)

The next experiment has as its system DLD-1. Kind of experiment: Antitumor activity against human DLD-1 cells xenografted in mouse assessed as tumor growth inhibition at 10 mg/kg, po administered every third day for 21 days in presence of 4-(2-(1H-indazol-4-yl)-6-((4-(methylsulfonyl)piperazin-1-yl)methyl)thieno[3,2-d]pyrimidin-4-yl)morpholine. It counts as functional. The conditions noted are these: DLD-1, 504 h, time 21 day, read-out: TGI. Summed up:
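Human tumor xenografts in mice. Drugs given orally, as single agents or combined with the PI3K inhibitor. Schedules were daily (QD) or every third day (Q3D) over 21 days. Tumor volume was measured by caliper as (L×W×W)/2. %TGI = 100×[1 − AUC(treatment/d)/AUC(vehicle/d)] from fitted growth curves, with group means. Tumor lysates were immunoblotted for pS6.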

For experiment [10], the system named is NCI-H2122. The experiment is described as follows: Antitumor activity against human NCI-H2122 cells xenografted in mouse assessed as tumor growth inhibition at 20 mg/kg, po administered once a day for 21 days. The conditions noted are these: NCI-H2122, 504 h, time 21 day, read-out: TGI. The class given is functional. An outline of the steps:
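Mice bearing NCI-H2122 xenografts were given MEK inhibitor, PI3K inhibitor, or both, orally once daily for 21 consecutive days at the doses labeled. Caliper tumor volumes were calculated as (L×W×W)/2. %TGI was derived from the AUC of the fitted growth curve per day relative to vehicle.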

In experiment [11] the test system is 888-mel. Kind of experiment: Inhibition of AKT phosphorylation in human 888-mel cells preincubated with compound for 24 hrs followed by compound washout and measured after 2 hrs in presence of 4-(2-(1H-indazol-4-yl)-6-((4-(methylsulfonyl)piperazin-1-yl)methyl)thieno[3,2-d]pyrimidin-4-yl)morpholine by immunoblotting analysis. It counts as cell-based. Summed up:
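The medium was then exchanged to remove compound. Lysates were prepared 2 and 24 h after washout and immunoblotted for cleaved PARP, p-AKT and p-ERK using HRP secondary antibody and ECL.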
A general note: In western blotting, separated proteins are transferred to a membrane and probed.

Experiment [12] deals with A2058. The experiment is described as follows: Antitumor activity against human A2058 cells harboring BRAF V600E/PTEN deletion mutant xenografted in mouse assessed as suppression of S6 phosphorylation at 15 mg/kg, po administered every third day for 21 days and measured after 72 hrs post dose by Western blot analysis. It counts as functional, organism-based. The settings on record: time 576.0 hrs.

Experiment [13] has as its system A2058. Kind of experiment: Antitumor activity against human A2058 cells harboring BRAF V600E/PTEN deletion mutant xenografted in mouse assessed as decrease in tumor volume at 10 mg/kg, po administered once weekly for 21 days in presence of GDC-0980 by digital calipers analysis. The class given is functional, organism-based. The conditions noted are these: time 21.0 day.

Activity calls are given as the source filed them. No cut-off for these calls is given here.

Consider `O=C(c1ccc(F)c(F)c1Nc1ccc(I)cc1F)N1CC(O)([C@@H]2CCCCN2)C1` [COBIMETINIB], for which the IC50 (in experiment [1]; at Ephrin type-B receptor 4; against Insulin receptor; in experiment [2]; in [3]; in experiment [4]) was > 10 µM throughout. For the same compound, in [5], the IC50 is > 10 µM. Besides, in the experiment with HCT-116, the inhibition in vivo at 2.5 mg/kg stood at 34%. For the same compound, the inhibition in vivo at 5 mg/kg with 537-mel was determined as 94%; in [6], 106%; in the experiment with NCI-H441, 59%. Further, the values for the inhibition in vivo at 10 mg/kg in the experiment with A-375, with SK-OV-3 and in the experiment on DLD-1 were 122%, 63% and 72%, respectively. Moreover, the Activity in the experiment on NCI-H2122 [7] is reported as 83%; in the experiment with A2058 [9] it was 60%. In addition, the outcome with 888-mel [8] and with COLO-829 was inactive. For the same compound, in the experiment with NCI-H2122 [10], the inhibition in vivo at 20 mg/kg amounted to 61%. For the same compound, in the experiment on 888-mel [11], the inhibition result is “Active”. The outcome with A2058 [12] and with A2058 [13] was Active.
